Assay [1] has as its system HepG2. Kind of assay: Antiproliferative activity against human HepG2 cells after 72 hrs by SRB assay. The assay is classed as functional, cell-based. The conditions noted are these: HepG2, 72 h.
The subject of assay [2] is HT-29. Kind of assay: Antiproliferative activity against human HT-29 cells after 72 hrs by SRB assay. The assay is classed as functional, cell-based. To be noted: HT-29, 72 h. The method, boiled down: (§1)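 SRB assay. HT-29 grown in DMEM; HepG2 and MCF-7 grown in RPMI-1640, all with 10% heat-inactivated FBS at 37 °C under 5% CO2. Cells seeded at 1000–2000/well, left 24 h, then exposed to a range of concentrations for 72 h. Fixed with 10% TCA for 1 h at 4 °C, stained with 0.4% SRB, OD read at 564 nm. IC50 taken from a Boltzmann sigmoidal nonlinear fit. Mean ± S.D. of three separate experiments.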
In general terms: In SRB staining, fixed cells bind dye roughly in proportion to their protein.

The subject of another assay is MCF7. Kind of assay: Antiproliferative activity against human MCF7 cells after 72 hrs by SRB assay. To be noted: MCF7, 72 h. The assay is classed as functional, cell-based. The method, boiled down:
as §1

Assay [3] has as its system HT-29. Put plainly: Ratio of doxorubicin IC50 to compound IC50 for human HT-29 cells. The assay is classed as functional.
In assay [4] the test system is HepG2. Put plainly: Cell cycle arrest in human HepG2 cells assessed as reduction in G0/G1 phase at IC50 for 24 hrs by propidium iodide staining-based FACS analysis relative to untreated control. In kind it is functional. The method, boiled down:
(§2)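 HepG2 cells exposed 24 h at each compound's preset concentration. Then washed in ice-cold PBS, fixed in ice-cold 70% ethanol, treated with 0.1 mg/ml RNase and stained with PI. DNA content read by flow cytometry, and phase distribution compared with untreated control. Triplicate experiments.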
Background: In flow cytometry, cells or beads pass a laser one at a time.

Assay [5] relates to HepG2. Kind of assay: Induction of apoptosis in human HepG2 cells assessed as down regulation of Bcl2 expression at IC50 by sandwich ELISA relative to untreated control. The assay is classed as functional. A general note: ELISA stands for enzyme-linked immunosorbent assay.
Assay [6] has as its system HepG2. Put plainly: Induction of apoptosis in human HepG2 cells assessed as upregulation of Bax expression at IC50 by sandwich ELISA relative to untreated control. The assay is classed as functional.
Assay [7] concerns HepG2. Kind of assay: Induction of apoptosis in human HepG2 cells assessed as apoptotic cells after 24 hrs by annexin-V/FITC-propidium iodide staining-based FACS analysis relative to untreated control. In kind it is functional. The method, boiled down: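 HepG2 cells treated for 24 h, harvested and washed in PBS. 10^5 cells stained with annexin V-FITC and PI from a detection kit. Flow cytometry used unstained cells for voltage and compensation. Early plus late apoptotic quadrants (LR+UR) compared with control. Triplicate experiments.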

Assay [8] deals with HepG2. Put plainly: Cell cycle arrest in human HepG2 cells assessed as reduction in S phase at IC50 for 24 hrs by propidium iodide staining-based FACS analysis relative to untreated control. In kind it is functional. The method, boiled down: as §2
Assay [9] concerns HepG2. Kind of assay: Cell cycle arrest in human HepG2 cells assessed as accumulation at preG1 phase at IC50 for 24 hrs by propidium iodide staining-based FACS analysis relative to untreated control. In kind it is functional. An outline of the steps:
as §2

The subject of assay [10] is HepG2. Put plainly: Induction of apoptosis in human HepG2 cells assessed as increase in caspase-3 expression at IC50 by sandwich ELISA relative to untreated control. In kind it is functional.
For assay [11], the system named is HT-29. Put plainly: Induction of apoptosis in human HT-29 cells assessed as increase in caspase-3 expression at IC50 by sandwich ELISA relative to untreated control. The assay is classed as functional.
Assay [12] deals with HepG2. Kind of assay: Cell cycle arrest in human HepG2 cells assessed as increase in S phase at IC50 for 24 hrs by propidium iodide staining-based FACS analysis relative to untreated control.
Assay [13] relates to HepG2. Put plainly: Ratio of doxorubicin IC50 to compound IC50 for human HepG2 cells. In kind it is functional. An outline of the steps:
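SRB growth assay: HepG2 in RPMI-1640 + 10% heat-inactivated FBS, seeded 1000–2000 cells/well, dosed after 24 h with graded concentrations alongside doxorubicin for 72 h; TCA-fixed, SRB-stained, OD 564 nm. IC50 fitted as Boltzmann sigmoidal curve vs untreated controls, three separate experiments; ratio = doxorubicin IC50 / compound IC50 from the same assay.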

What is called IC50 is the concentration at which inhibition is half-maximal.

Calls of active or inactive are those of the source. The calls are words filed in the database; no cut-off is given here. Where only a bound is given, the exact number is not on record here.

For the compound `O=C(Cn1nc(-c2ccccc2)c2ccccc2c1=O)Nc1ccccc1`, the 50% inhibitory concentration (IC50) in the assay with HepG2 [1] was 13.4 µM; with HT-29 [2] it was 99 µM; with MCF7 it was 43 µM.

As to `COc1ccc(NC(=O)Cn2nc(-c3ccccc3)c3ccccc3c2=O)cc1`, the IC50 with HepG2 [1] was above 100 µM; with HT-29 [2], above 100 µM; in the assay with MCF7 it was 77 µM.

As for `O=C(Cn1nc(Cc2ccccc2)c2ccccc2c1=O)Nc1ccc(F)cc1`, the results for the IC50 in the assay on HepG2 [1], in the assay with HT-29 [2] and with MCF7 were 27 µM, 98 µM and 30 µM, respectively.

For `O=C(Cn1nc(-c2ccccc2)c2ccccc2c1=O)Nc1ccc(F)cc1`, the IC50 in the assay with HepG2 [1] turned out to be 10.6 µM; with HT-29 [2], 46.2 µM; in the assay on MCF7, 35 µM.

As to `COc1cccc2c1C(=O)c1c(O)c3c(c(O)c1C2=O)C[C@@](O)(C(=O)CO)C[C@@H]3O[C@H]1C[C@H](N)[C@H](O)[C@H](C)O1` [DOXORUBICIN], the IC50 with HepG2 [1] amounted to 3.45 µM; in the assay on HT-29 [2], 7.7 µM.

Consider `O=C(Cn1nc(-c2ccccc2)c2ccccc2c1=O)Nc1ccc(Cl)cc1`, for which the 50% inhibitory concentration (IC50) was found to be 10.3 µM with HepG2 [1], 4.02 µM in the assay on HT-29 [2] and 33 µM in the assay on MCF7. For the same compound, in the assay on HT-29 [3], the “Ratio IC50” value is reported as 1.9.

Regarding `O=C(Cn1nc(Cc2ccccc2)c2ccccc2c1=O)Nc1cccc(Cl)c1`, the IC50 was 14.3 µM in the assay with HepG2 [1], 3.68 µM in the assay with HT-29 [2] and 10.8 µM with MCF7. Moreover, the “Ratio IC50” value in the assay on HT-29 [3] is 2.

Consider `O=C(Cn1nc(-c2ccccc2)c2ccccc2c1=O)Nc1cccc(C(F)(F)F)c1`, for which the outcome in the assay on HepG2 [4], with HepG2 [8] and in the assay on HepG2 [9] was inactive. In addition, the Activity with HepG2 [5] is reported as 9.6%; with HepG2 [6], 44%. For the same compound, the IC50 in the assay with HepG2 [1] was found to be 3.5 µM; in the assay on HT-29 [2] it was 41.2 µM; in the assay on MCF7, 58 µM. The Ratio is reported as 2.1 with HepG2 [7] and 2.5 in the assay on HepG2 [10].

With `COc1ccc(NC(=O)Cn2nc(Cc3ccccc3)c3ccccc3c2=O)cc1`, the IC50 with HepG2 [1] was 69 µM; in the assay on HT-29 [2], above 100 µM; in the assay with MCF7, 62 µM.

As for `O=C(Cn1nc(-c2ccccc2)c2ccccc2c1=O)Nc1ccccc1Cl`, the IC50 in the assay with HepG2 [1] is 33 µM; in the assay with HT-29 [2], 88.6 µM; in the assay on MCF7, 30 µM.

For `O=C(Cn1nc(Cc2ccccc2)c2ccccc2c1=O)Nc1ccc(Cl)cc1`, the IC50 in the assay with HepG2 [1] was above 100 µM; with HT-29 [2] it was 2.98 µM; with MCF7 it was 13 µM. Moreover, the “Ratio IC50” value with HT-29 [3] is given as 2.6.

With `O=C(Cn1nc(-c2ccccc2)c2ccccc2c1=O)Nc1cccc(Cl)c1`, the result in the assay on HepG2 [4], in the assay with HepG2 [8] and in the assay on HepG2 [9] was inactive. Further, the Activity with HepG2 [5] is 22%; in the assay with HepG2 [6], 43.5%. For the same compound, the figures for the IC50 in the assay on HepG2 [1], with HT-29 [2] and in the assay on MCF7 were 3.29 µM, 3.05 µM and 74 µM, respectively. For the same compound, the “Ratio IC50” value in the assay on HT-29 [3] amounted to 2.5. Moreover, the Ratio worked out at 2.4 in the assay on HepG2 [7], 3 in the assay with HepG2 [10] and 5.6 in the assay with HT-29 [11].

On to `O=C(Cn1nc(Cc2ccccc2)c2ccccc2c1=O)Nc1cccc(C(F)(F)F)c1`, for which the Activity with HepG2 [4] was determined as 32.3%; in the assay with HepG2 [5], 22%; in the assay on HepG2 [6] it was 39.9%; in the assay on HepG2 [12], 27.7%. Moreover, the IC50 was found to be 3.52 µM in the assay with HepG2 [1], 61 µM with HT-29 [2] and 3.85 µM in the assay on MCF7. In addition, the Ratio in the assay on HepG2 [7] worked out at 2.7; in the assay on HepG2 [9], 9.4; in the assay on HepG2 [10] it was 2.8.

Take `O=C(Cn1nc(Cc2ccccc2)c2ccccc2c1=O)Nc1ccccc1Cl`: the Ratio in the assay with HepG2 [4] came to 2; with HepG2 [7], 9.5; in the assay on HepG2 [8], 1.9; in the assay on HepG2 [9], 28; in the assay on HepG2 [10], 4. The results for the Activity with HepG2 [5] and in the assay with HepG2 [6] were 34% and 80.2%, respectively. Besides, the IC50 stood at 1.2 µM in the assay with HepG2 [1], 42.8 µM in the assay on HT-29 [2] and 89 µM in the assay with MCF7. For the same compound, in the assay on HepG2 [13], the “Ratio IC50” value amounted to 2.9.

In the case of `O=C(Cn1nc(Cc2ccccc2)c2ccccc2c1=O)Nc1ccccc1`, the IC50 in the assay with HepG2 [1] was determined as 66 µM; in the assay with HT-29 [2], 95.4 µM; in the assay with MCF7, 36 µM.

Source of the values: ChEMBL document CHEMBL3352276, “Design, synthesis and in vitro antitumor activity of novel N-substituted-4-phenyl/benzylphthalazin-1-ones” (Eur J Med Chem, 2015).
